Results: ChEMBL document CHEMBL1123067, “Evaluation of the brain-specific delivery of radioiodinated (iodophenyl)alkyl-substituted amines coupled to a dihydropyridine carrier” (J Med Chem, 1985)

Columns and labels:
Type in all cases: ADME, organism-based
[1] = test system: Rattus norvegicus; test: Distribution of radioactivity in blood tissues of Sprague-Dawley rats after 60 min injection by intravenously; value ranges from 0.54-0.63; conditions: in vivo, iv, 1 h
Outline: (§1)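 Female Sprague-Dawley rats, 10–12 weeks old (170–200 g), fed ad libitum. The ¹²⁵I-labelled agent was dissolved in minimal Me2SO, diluted with saline to a final 20% Me2SO, filtered (0.22 μm), and injected into a lateral tail vein under ether anaesthesia. Tissues were counted against samples of the injected solution and expressed as % injected dose/g (mean, range). Brain/blood ratio is from the means.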

[2] = test system: Rattus norvegicus; test: Distribution of radioactivity in lung tissues of Sprague-Dawley rats after 5 min injection by intravenously; value ranges from 1.35-1.74; conditions: in vivo, iv
[3] = test system: Rattus norvegicus; test: Distribution of radioactivity in kidney tissues of Sprague-Dawley rats after 5 min injection by intravenously; value ranges from 3.18-4.74; conditions: in vivo, iv
[4] = test system: Rattus norvegicus; test: Distribution of radioactivity in kidney tissues of Sprague-Dawley rats after 60 min injection by intravenously; value ranges from 1.17-1.48; conditions: in vivo, iv, 1 h
[5] = test system: Rattus norvegicus; test: Distribution of radioactivity in lung tissues of Sprague-Dawley rats after 15 min injection by intravenously; value ranges from 1.05-1.5; conditions: in vivo, iv, 0.25 h
[6] = test system: Rattus norvegicus; test: Distribution of radioactivity in blood tissues of Sprague-Dawley rats after 15 min injection by intravenously; value ranges from 0.97-1.12; conditions: in vivo, iv, 0.25 h; outline: as §1
[7] = test system: Rattus norvegicus; test: Distribution of radioactivity in brain tissues of Sprague-Dawley rats after 15 min injection by intravenously; value ranges from 0.20-0.25; conditions: in vivo, iv, 0.25 h; outline: as §1
[8] = test system: Rattus norvegicus; test: Distribution of radioactivity in liver tissues of Sprague-Dawley rats after 30 min injection by intravenously; value ranges from 1.77-2.08; conditions: in vivo, iv, 0.5 h
[9] = test system: Rattus norvegicus; test: Distribution of radioactivity in brain tissues of Sprague-Dawley rats after 30 min injection by intravenously; value ranges from 0.17-0.20; conditions: in vivo, iv, 0.5 h; outline: as §1
[10] = test system: Rattus norvegicus; test: Distribution of radioactivity in heart tissues of Sprague-Dawley rats after 60 min injection by intravenously; value ranges from 0.64-0.86; conditions: in vivo, iv, 1 h
[11] = test system: Rattus norvegicus; test: Distribution of radioactivity in heart tissues of Sprague-Dawley rats after 5 min injection by intravenously; value ranges from 1.24-1.46; conditions: in vivo, iv
[12] = Brain to blood ratio in Sprague-Dawley rats after 15 min injection by intravenously; conditions: rat, brain and blood, iv; outline: as §1
[13] = test system: Rattus norvegicus; test: Distribution of radioactivity in liver tissues of Sprague-Dawley rats after 60 min injection by intravenously; value ranges from 1.12-1.44; conditions: in vivo, iv, 1 h
[14] = test system: Rattus norvegicus; test: Distribution of radioactivity in brain tissues of Sprague-Dawley rats after 60 min injection by intravenously; value ranges from 0.15-0.19; conditions: in vivo, iv, 1 h; outline: as §1
[15] = test system: Rattus norvegicus; test: Distribution of radioactivity in heart tissues of Sprague-Dawley rats after 30 min injection by intravenously; value ranges from 0.75-1.03; conditions: in vivo, iv, 0.5 h; outline: as §1
[16] = Brain to blood ratio in Sprague-Dawley rats after 60 min injection by intravenously; conditions: rat, brain and blood, iv; outline: as §1
[17] = test system: Rattus norvegicus; test: Distribution of radioactivity in liver tissues of Sprague-Dawley rats after 5 min injection by intravenously; value ranges from 2.98-3.22; conditions: in vivo, iv
[18] = test system: Rattus norvegicus; test: Distribution of radioactivity in liver tissues of Sprague-Dawley rats after 15 min injection by intravenously; value ranges from 2.43-2.92; conditions: in vivo, iv, 0.25 h
[19] = test system: Rattus norvegicus; test: Distribution of radioactivity in lung tissues of Sprague-Dawley rats after 30 min injection by intravenously; value ranges from 0.86-1.13; conditions: in vivo, iv, 0.5 h
[20] = Brain to blood ratio in Sprague-Dawley rats after 30 min injection by intravenously; conditions: rat, brain and blood, iv; outline: as §1
[21] = test system: Rattus norvegicus; test: Distribution of radioactivity in blood tissues of Sprague-Dawley rats after 30 min injection by intravenously; value ranges from 0.73-0.85; conditions: in vivo, iv, 0.5 h; outline: as §1
[22] = test system: Rattus norvegicus; test: Distribution of radioactivity in brain tissues of Sprague-Dawley rats after 5 min injection by intravenously; value ranges from 0.28-0.37; conditions: in vivo, iv; outline: as §1
[23] = test system: Rattus norvegicus; test: Distribution of radioactivity in kidney tissues of Sprague-Dawley rats after 30 min injection by intravenously; value ranges from 1.56-1.83; conditions: in vivo, iv, 0.5 h
[24] = test system: Rattus norvegicus; test: Distribution of radioactivity in kidney tissues of Sprague-Dawley rats after 15 min injection by intravenously; value ranges from 2.24-3.12; conditions: in vivo, iv, 0.25 h
[25] = test system: Rattus norvegicus; test: Distribution of radioactivity in blood tissues of Sprague-Dawley rats after 5 min injection by intravenously; value ranges from 1.38-1.5; conditions: in vivo, iv; outline: as §1
[26] = test system: Rattus norvegicus; test: Distribution of radioactivity in lung tissues of Sprague-Dawley rats after 60 min injection by intravenously; value ranges from 0.61-0.86; conditions: in vivo, iv, 1 h
[27] = test system: Rattus norvegicus; test: Distribution of radioactivity in heart tissues of Sprague-Dawley rats after 15 min injection by intravenously; value ranges from 0.89-1.24; conditions: in vivo, iv, 0.25 h; outline: as §1
[28] = Brain to blood ratio in Sprague-Dawley rats after 5 min injection by intravenously; conditions: rat, brain and blood, iv; outline: as §1

SMILES: CN1C=CCC(C(=O)NCCc2ccc([125I])cc2)=C1
- Distribution [1]: 0.57%
- Distribution [2]: 1.48%
- Distribution [3]: 4.19%
- Distribution [4]: 1.28%
- Distribution [5]: 1.2%
- Distribution [6]: 1.03%
- Distribution [7]: 0.22%
- Distribution [8]: 1.89%
- Distribution [9]: 0.18%
- Distribution [10]: 0.72%
- Distribution [11]: 1.37%
- Kp at 0.25 h [12]: 0.21
- Distribution [13]: 1.24%
- Distribution [14]: 0.17%
- Distribution [15]: 0.86%
- Kp at 1 h [16]: 0.29
- Distribution [17]: 3.1%
- Distribution [18]: 2.63%
- Distribution [19]: 0.97%
- Kp at 0.5 h [20]: 0.23
- Distribution [21]: 0.77%
- Distribution [22]: 0.32%
- Distribution [23]: 1.72%
- Distribution [24]: 2.54%
- Distribution [25]: 1.42%
- Distribution [26]: 0.66%
- Distribution [27]: 1.08%
- Kp at 5 min [28]: 0.22
